High-throughput results as filed in PubChem.
esBAF inh – Bmi1 luciferase reporter increase in mESCs, primary screen, esBAF inhibitor project, mouse ES cells, Bmi1 luciferase knock-in, single point. 24 h; 100% = twice the neutral-well signal. reporter increase, % at 12.5 µM. 350,000 compounds, 2% hits. AID 602393, 2012; in the data active = activation above about 40%; inconclusive = no clear call, values can overlap the other calls;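 also: a rise in the Bmi1 reporter signal indicates esBAF inhibition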
MITF act – activators of MITF-driven TRPM1 promoter reporter, primary screen, cell-based, SK-MEL-5, luciferase, single point; SK-MEL-5 TRPM1-promoter luciferase, 24 h; % of positive control, neutral wells = 0; 300,000 compounds, 0.75% hits; activation, % at 12.5 µM; AID 588334, 2011;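 active = mean activation of at least 80% with every replicate also reaching 80%; inconclusive = mean reaches 80% but some replicate falls short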
XiGFP reactiv – activators of inactive X chromosome reactivation, primary screen, imaging, XiGFP fibroblasts, GFP high-content imaging, set 2 | 360,000 compounds, 0.055% hits | AID 743238, 2013 | activation, % at 7.58 µM | XiGFP mouse fibroblasts, % GFP-positive cells imaging, 3 d; cells co-treated with 5-aza-dC sensitizer; scaled so ellipticine positive control = 100%;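 active = mean normalized replicate activation at least 10% and every replicate at or above 10%; inconclusive = only one of the two criteria met; inactive = mean below 10% and not all replicates reach 10%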
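System: SV40-immortalized XiGFP fibroblast cells, line 68-5-11 / Incubation: 3-day compound exposure, then 15 min fixation at room temperature / Compound: single concentration per compound, delivered by pin transfer / Buffer or medium: DMEM plus 5-aza-dC sensitizer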
Wnt act – Wnt/beta-catenin pathway activators, primary screen, cell-based, plate reader, single point; Wnt/beta-catenin reporter cell assay, activator; activation, % at 9.35 µM; 300,000 compounds, 1.2% hits; in the data active = activation above about 30%, passing the limit was not always enough; inconclusive = no clear call, values can overlap the other calls
Vif inh – HIV Vif self-association inhibitors, primary screen, imaging, HEK293T, single point; HEK293T cells, Vif self-association by quenched fluorescence, 24 h; inhibition, % at 7.49 µM; 340,000 compounds, 0.35% hits; AID 602346, 2012; in the data active = inhibition above about 50%, passing the limit was not always enough; inconclusive = no clear call, values can overlap the other calls; inactive = below about 31%
Numbers stand for hits; . = inactive; ? = inconclusive; / = not tested or not shown. Shown are actives, neighbours in structure and some others; about 2.6% of the full set was active somewhere.

SMILES	esBAF inh	MITF act	XiGFP reactiv	Wnt act	Vif inh
Cc1cccc(C(=O)NCCC(=O)NCc2ccccc2F)c1	.	.	.	.	.
COc1cccc(CN2CC3(C2)CN(C(=O)C2CC2)[C@H](CO)c2c3c3ccc(OC)cc3n2C)c1	/	/	.	/	/
C=C(C)CN(CC)C(=O)CCc1nnc(CCCc2ccccc2)o1	/	.	.	.	.
COc1ccc(OC)c(-c2cc(C(=O)NC3CCCC3)c3ccccc3n2)c1	.	.	.	.	.
CCOc1ccc(N2C(=O)C(Cl)=C(Nc3ccccc3O)C2=O)cc1	40.8	.	/	/	.
O=C(NCc1ccccc1)c1c[nH]c2cc3c(cc2c1=O)OCCO3	51	.	/	.	.
CCC(=O)Nc1ccc2oc(-c3ccccc3Br)nc2c1	59	130	/	/	.
CC(=O)N(C)C[C@H]1Oc2ccc(NC(=O)NC(C)C)cc2CC(=O)N(C)C[C@@H]1C	/	/	.	/	/
O=C(OCC(=O)N1CCOCC1)c1ccc2ccccc2c1O	?	.	.	42	.
Brc1ccccc1OCCCn1cnc2ccccc21	48	92	/	.	.
Cc1cc(C(=O)Nc2ccc3c(c2)CCC3)ccc1[N+](=O)[O-]	/	/	.	51	.
O=C(COC(=O)c1ccc(Br)cc1)NCCc1ccccc1	/	.	.	/	.
COc1ccc(-c2cc(C(=O)Nc3cc(C)on3)no2)cc1	.	.	.	.	.
N#Cc1ccccc1NC(=S)NC(=O)c1cccs1	45	.	.	.	.
COC(=O)c1ccc2c(c1)C(=O)/C(=C/c1ccc(O)cc1)O2	?	.	.	.	.
O=C(Cc1ccccn1)NCC[C@H]1CC[C@@H](NS(=O)(=O)c2ccc(Cl)cc2)[C@@H](CO)O1	.	/	.	/	/
CCOC(=O)c1c(CN2CCN(Cc3ccccc3)CC2)n(C)c2cc(Br)c(OC)cc12	.	.	/	.	.
O=c1oc(-c2cccs2)nc2sc3c(c12)CCC3	46	.	/	/	.
O=C(N[C@H]1CC1c1ccccc1)c1ccc([N+](=O)[O-])cc1 (some centres undefined)	/	.	.	35	.
Cc1cc(NC(=S)Nc2ccc(C)c(Cl)c2)n[nH]1	/	90.7	.	?	.
CCC(=O)N[C@@H]1CC[C@H](CC(=O)NCC2CC2)O[C@@H]1CO	/	/	.	/	/
COc1cc2ccccc2cc1C(=O)NC1CCC(C)CC1 (centres undefined)	56.7	118.1	.	38.1	.
Cc1ccc(S(=O)(=O)N[C@@H]2C=C[C@@H](CC(=O)O)O[C@H]2CO)cc1	.	/	.	/	/
O=C(Nc1nccs1)c1ccc(-c2ccccc2[N+](=O)[O-])o1	86	.	.	35	.
COc1cc2ccccc2cc1C(=O)NCC(c1cccs1)N(C)C (centres undefined)	/	123	.	.	.
SMILES	esBAF inh	MITF act	XiGFP reactiv	Wnt act	Vif inh
COCC(=O)Nc1ccc2c(c1)OC[C@@H](C)N(C(=O)c1cccnc1)C[C@H](C)[C@H](OC)CN(C)C2=O	.	/	.	/	/
Cn1c(SCC(=O)c2ccccc2)nnc1-c1cnccn1	48.3	.	/	.	.
C[C@H]1CN([C@@H](C)CO)C(=O)c2cc(C#Cc3ccccc3F)cnc2O[C@H]1CN(C)C(=O)Cc1cccnc1	.	/	.	/	/
Cc1ccc(S(=O)(=O)Nc2ccc3c(c2)C(=O)N([C@@H](C)CO)C[C@@H](C)[C@@H](CN(C)C(=O)Nc2c(C)noc2C)OCCCC[C@@H](C)O3)cc1	.	/	.	/	/
CSc1ccccc1OCc1cc(C(=O)N(C)Cc2ccc3nsnc3c2)no1	.	.	.	35.0	.
Cc1cc(C)cc(NC(=O)N2CCc3ccccc3C2)c1	45	.	.	.	.
COCCNC(=O)C[C@H]1C[C@H]2c3cc(NC(=O)C4CCOCC4)ccc3O[C@H]2[C@@H](CO)O1	/	/	.	/	/
COCC#Cc1ccc2c(c1)O[C@@H](CN(C)C(=O)NC(C)C)[C@H](C)CN([C@H](C)CO)S2(=O)=O	.	/	.	/	/
O=C(Nc1nccs1)c1ccc(-c2ccc([N+](=O)[O-])cc2)o1	69	.	.	.	80
COc1cccc(OCc2nc3ccccc3[nH]2)c1	?	/	.	.	/
